Assay outcomes deposited in PubChem by Sanford-Burnham Center for Chemical Genomics.
LMPTP block – LMPTP phosphatase inhibitors, primary screen, biochemical, fluorescence intensity, uHTS; Low molecular weight phosphotyrosine protein phosphatase (Homo sapiens), P24666; recombinant LMPTP-A, OMFP fluorogenic substrate; inhibition, % at 20 µM; 360,000 compounds, 0.22% hits; AID 651560, 2012;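 active = compounds that cut the enzyme signal by at least half of the control window in the single-dose screen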;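 note: plate controls were DMSO wells with enzyme plus substrate for no effect and substrate without enzyme for full effect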
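Buffer or medium: Bis-Tris pH 6.0, DTT, detergent; Assay system: LMPTP-A enzyme; Quantity: 0.625 nM enzyme; Detection: endpoint fluorescence intensity; Times: 50 min dark incubation at room temperature; Controls: substrate-only low control, DMSO enzyme-plus-substrate high control; Doses: single 20 µM dose; Read-out: percent inhibition versus substrate-only and uninhibited controls; Reagent: 400 µM OMFP.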
Scp1 inh – Scp-1 phosphatase inhibitors, primary screen, biochemical, colorimetric, uHTS. inhibition, % at 20 µM. Recombinant Scp1, phosphopeptide, malachite green phosphate absorbance. Carboxy-terminal domain RNA polymerase II polypeptide A small phosphatase 1 (Homo …. 340,000 compounds, 0.88% hits;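 active = inhibition above about 50% at 20 µM, limit read from the data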;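 note: plate controls were DMSO wells with enzyme for no effect and wells lacking enzyme for full effect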
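Test system – truncated SCP-1 phosphatase (76-261aa) · Reagent – Phosphorylated 17-residue peptide substrate · Incubation – 45 min room-temperature reaction, 5 min colour, 30 min stabiliser · Detection – colorimetric phosphate reagent with accelerator and stabiliser, absorbance at 630 nm · Measure – % inhibition at 20 µM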
SUMO1 PPI mod – modulators of SUMO1 protein-protein interactions, primary screen, biochemical, uHTS; Small ubiquitin-related modifier 1 (Homo sapiens), P63165; SUMO1 binding to a labelled peptide, TR-FRET, 1 h; inhibition, % at 20 µM; 360,000 compounds, 0.33% hits; AID 602429, 2012; in the data active = inhibition above about 37%
Target sequence (P63165 whole entry, looked up): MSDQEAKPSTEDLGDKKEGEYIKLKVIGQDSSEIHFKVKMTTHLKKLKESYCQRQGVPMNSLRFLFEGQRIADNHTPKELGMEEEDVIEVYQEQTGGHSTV
DNMT1 block – human DNMT1 methyltransferase inhibitors, primary screen, biochemical, molecular beacon, fluorescence, HinP1I cleavage, uHTS; DNA (cytosine-5)-methyltransferase 1 (Homo sapiens), P26358; inhibition (reported as % activation of signal), % at 10 µM; 360,000 compounds, 0.83% hits; in the data active = inhibition above about 50%
STEP inh – STEP phosphatase inhibitors, primary screen, biochemical, fluorescence intensity, uHTS; recombinant STEP, OMFP fluorogenic substrate; inhibition, % at 20 µM; 360,000 compounds, 0.25% hits; AID 588621, 2011;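 active = inhibition at 20 µM, scaled per plate between control wells, above about 37%, limit read from the data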;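 note: 0% = DMSO with enzyme and substrate and 100% = substrate only without enzyme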
Target sequence (P54829 whole entry, looked up): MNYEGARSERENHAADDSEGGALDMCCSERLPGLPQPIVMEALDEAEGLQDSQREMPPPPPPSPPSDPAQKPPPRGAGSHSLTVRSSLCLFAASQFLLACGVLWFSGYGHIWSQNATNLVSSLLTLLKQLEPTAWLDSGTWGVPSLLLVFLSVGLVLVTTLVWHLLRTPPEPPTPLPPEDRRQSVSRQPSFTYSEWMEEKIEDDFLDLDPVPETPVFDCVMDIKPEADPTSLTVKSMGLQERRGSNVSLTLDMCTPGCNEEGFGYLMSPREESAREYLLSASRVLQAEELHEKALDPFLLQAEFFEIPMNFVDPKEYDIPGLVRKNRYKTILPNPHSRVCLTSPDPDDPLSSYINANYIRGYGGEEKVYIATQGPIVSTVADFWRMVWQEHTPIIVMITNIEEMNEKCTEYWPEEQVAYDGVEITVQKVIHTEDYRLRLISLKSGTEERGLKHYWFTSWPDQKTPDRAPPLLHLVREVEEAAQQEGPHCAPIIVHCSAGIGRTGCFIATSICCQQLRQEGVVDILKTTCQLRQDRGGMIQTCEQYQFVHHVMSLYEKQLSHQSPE
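Material: STEP (striatal-enriched tyrosine phosphatase) enzyme, cell-free | Medium: 50 mM Bis-Tris pH 6.0 with 2.5 mM DTT and 0.005% Tween 20 | Read-out: Percent inhibition scaled to no-enzyme and uninhibited-enzyme controls, plate-pattern corrected | Signal: Fluorescence read at 480 nm ex / 540 nm em | Times: 20 min reaction, room temperature, in the dark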
Scp-1 conf – Scp-1 phosphatase inhibitors, retest, confirmation, biochemical, colorimetric, single concentration | inhibition, % at 20 µM | 2,500 compounds, 61% hits | recombinant SCP-1 catalytic domain, phosphate release, malachite green absorbance | shares compounds with Scp1 inh;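 note: plate controls were DMSO with enzyme for no effect and buffer wells lacking enzyme for full effect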
Scp-1 MG ctr – colorimetric readout interference by compounds, confirmation, artefact control for Scp-1 inhibitor project, biochemical, single concentration. Colorimetric interference counterscreen, malachite green absorbance 630 nm. 2,500 tested, under 10 active. AID 540313, 2011. apparent inhibition (interference), % at 20 µM. shares compounds with Scp1 inh;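 note: compounds added after enzyme reaction finished so only phosphate colour detection is probed; plate controls were DMSO wells with completed Scp-1 reaction for no effect and substrate wells lacking enzyme for full effect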
Scp-1 Tm shift – Scp-1 binding by thermal shift, confirmation, orthogonal assay for Scp-1 inhibitor project, biophysical, differential scanning fluorimetry | 1,500 compounds, 25% hits | shares compounds with Scp1 inh | thermal shift relative to vanadate control, % at 40 µM | Recombinant SCP1, Sypro Orange thermal shift Tm;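 active = substances whose mean melting-temperature shift, as a percentage of the reference inhibitor's shift, reaches about 5.3%, limit read from the data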;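 note: 0% = Tm of DMSO wells and 100% = Tm with sodium orthovanadate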
* = called active by the depositor; nt = not tested or not shown. This is a sample that favours compounds with a hit; in the whole collection about 1.8% have one here.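 Rule for the calls, unless noted: active = inhibition of at least 30% at 20 µM; inactive = the rest.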

SMILES	LMPTP block	Scp1 inh	SUMO1 PPI mod	DNMT1 block	STEP inh	Scp-1 conf	Scp-1 MG ctr	Scp-1 Tm shift
COC(=O)c1c(NC(=O)Cc2cccs2)sc2c1CCCC2	3.5	50.6*	7.5	45.2	6.6	72.7*	-12.3	0.4
Cc1cc(Nc2ccccc2)n(-c2ccc(Br)cc2)n1	2.8	53.6*	1.5	-8.2	-5.4	-15.6	-12.0	nt
O=c1oc2ccccc2c2c1ccc1ccccc12	2.9	79.6*	-26.4	23.4	1.0	25.3	-20.0	nt
O=C(COc1ccc(Cl)cc1)NNC(=O)c1ccc(=O)[nH]c1	0.0	58.7*	-2.6	0.8	2.0	25.5	5.5	nt
CN(CCc1ccccc1)C(=O)c1ccc(NC(=O)Cc2ccc(NC(=O)C3CCN(C(=O)CCc4ccccc4)CC3)cc2)cc1	5.3	-19.6	2.6	-16.7	-1.3	nt	nt	nt
CC1C(=O)Nc2ccc(S(=O)(=O)NCc3ccc(Cl)cc3)cc2NC1=O (configuration not stated)	-1.5	12.3	-1.6	3.6	2.0	12.1	2.0	nt
Cc1cccc(NC(=O)CSc2nnc(-c3ccco3)c(-c3ccco3)n2)c1	11.2	39.1	10.6	35.2	2.8	nt	nt	nt
Cc1ccc(S(=O)(=O)OCC(=O)Nc2ccc(C(=O)O)c(O)c2)cc1	0.0	64.1*	1.6	45.7	6.1	48.2*	-13.4	7.6*
CC(=O)Nc1cccc(NC(=O)C2CCCO2)c1 (configuration not stated)	-1.1	nt	1.7	1.8	-3.2	nt	nt	nt
CC1(c2ccccc2)NC(=O)N(CC(=O)N2CCN(S(=O)(=O)c3ccccc3[N+](=O)[O-])CC2)C1=O (configuration not stated)	-0.5	50.2*	-7.0	2.3	2.8	8.6	-12.0	nt
CCOC(=O)N1CCN(C(=O)C2CC(c3ccccc3OC)=NO2)CC1 (configuration not stated)	-1.1	-2.7	-0.6	0.8	1.8	nt	nt	nt
Cc1ccc(CCNC(=O)CCNS(=O)(=O)c2ccc3c(c2)oc(=O)n3C)cc1	-1.5	-2.2	2.2	1.6	-2.4	-2.9	-1.0	nt
NC(=O)COC(=O)c1ccc(S(=O)(=O)NCc2ccco2)cc1	0.8	63.3*	2.3	28.9	5.6	68.9*	-0.8	0.2
COc1ccc(-c2c(-c3cc(OC)cc(OC)c3)n(C)c3ccc(-c4ccc(OC)nc4)cc23)cc1	2.4	5.4	5.5	2.6	-1.1	nt	nt	nt
CCN1C(=O)[C@H]2[C@@H](c3ccc(-c4ccc(OC)cc4)cc3)N[C@@](CC(C)C)(C(=O)OC)[C@H]2C1=O	0.8	-8.6	-1.2	4.9	2.0	nt	nt	nt
CCn1cc(C(=O)O)c(=O)c2cc(F)c(N3CCN(C)CC3)cc21	-1.9	-1.3	-0.2	-3.0	-1.1	nt	nt	nt
Cc1ccc(CNC(=O)CCc2c(C)nn(-c3ccc(N4CCOCC4)nn3)c2C)cc1	0.8	-6.5	-2.4	0.7	-1.7	nt	nt	nt
Cc1ccc([C@H]2C[C@@H](O)[C@H](n3cc(-c4ccc(F)cc4)nn3)CN2C(=O)C2CCCCC2)cc1	0.3	nt	-3.3	-2.7	-2.1	nt	nt	nt
COc1ccc(CNC(=O)c2cc(=O)c3cc(C)cc(C)c3o2)cc1	-1.3	4.5	-7.0	-1.0	-0.8	nt	nt	nt
COCCNc1nc(NCCOc2ccccc2)c2sc(-c3ccccc3)cc2n1	4.7	nt	1.1	-22.0	11.4	nt	nt	nt
O=C(N/N=C/c1ccc(F)c(F)c1)c1cc2c(s1)-c1ccccc1CC2	5.7	62.1*	2.0	6.6	-0.1	42.4*	-16.4	3.3
O=C(Cn1c(=O)cnc2ccccc21)Nc1cc(Cl)ccc1N1CCOCC1	1.0	53.0*	-12.3	39.6	12.3	47.6*	-11.2	3.3
COc1ccc(/C=C/C(=O)NC(=S)Nc2cc([N+](=O)[O-])ccc2O)cc1OC	56.1*	80.5*	12.6	-14.4	61.9*	54.1*	-9.8	5.7*
O=C(O)CN1C(=O)/C(=C2\C(=O)N(Cc3ccccc3Cl)c3ccccc32)SC1=S	9.4	82.5*	-1.5	9.1	52.4*	61.7*	-19.7	15.9*
Nc1ccc(Oc2ncccn2)c(Cl)c1	1.6	5.3	-14.4	0.1	-4.9	nt	nt	nt
SMILES	LMPTP block	Scp1 inh	SUMO1 PPI mod	DNMT1 block	STEP inh	Scp-1 conf	Scp-1 MG ctr	Scp-1 Tm shift
Cc1cccc(C)c1NC(=O)NC1(C(=O)N2CCN3CCCC3C2)CCCCC1 (configuration not stated)	-1.5	70.3*	6.0	1.6	-0.5	-16.6	-12.9	nt
CS(=O)(=O)C1=NSC2=NC(=O)/C(=C\c3cccn3-c3ccc(Cl)cc3)C(=N)N21	19.8	82.7*	4.0	1.8	95.2*	78.8*	-20.0	-36.0
CCc1cccc(NS(=O)(=O)c2ccc3c(c2)NC(=O)CC(=O)N3)c1	0.1	-8.1	2.4	-0.2	-5.9	-10.8	-14.5	nt
Cc1cccn2c(=O)c(/C=C(\C#N)C(=O)NCc3ccco3)c(N3CCOCC3)nc12	7.8	-7.8	-16.9	3.1	3.6	nt	nt	nt
O=C(CCN1C(=O)C2CCCCC2C1=O)Nc1nc2ccc(F)cc2s1 (configuration not stated)	-0.5	-1.7	5.1	3.3	-1.5	-9.7	-13.6	nt
Cc1noc(C)c1NC(=O)N(C)C[C@H]1Oc2ccc(NC(=O)Nc3ccccc3)cc2C(=O)N([C@H](C)CO)C[C@@H]1C	-2.2	65.0*	0.7	8.0	-3.2	0.8	-10.4	nt
CCn1nc([N+](=O)[O-])c2c(-c3nc4ccccc4o3)c(N)n(CCCOC)c2c1=O	22.9	84.8*	18.1	34.8	9.6	78.3*	-9.5	1.9
CCc1nnc(NC(=O)c2ccc(COc3ccccc3C)o2)s1	3.3	-11.4	2.3	2.1	1.1	nt	nt	nt
CCCc1cc(=O)oc2cc(OCC(=O)NC(Cc3c[nH]c4ccc(O)cc34)C(=O)O)c(Cl)cc12 (configuration not stated)	-0.2	55.5*	10.7	3.3	0.5	51.0*	0.9	11.3*
COCc1c(C(=O)OCC(=O)N2CCCC2=O)oc2ccccc12	-1.1	-9.8	-3.4	-1.7	-0.6	nt	nt	nt
Cc1ccc2c(=O)c(C(=O)c3ccc(F)cc3)cn(CC(=O)NCc3ccco3)c2n1	0.8	60.5*	5.8	14.9	6.5	51.6*	-14.8	-2.2
O=C(O)/C(=C\c1ccccc1)c1ccc2ccccc2c1	-2.2	-10.7	-3.7	-1.4	-1.3	nt	nt	nt
O=C(CCCCn1c(=S)[nH]c2ccsc2c1=O)NCc1ccc2c(c1)OCO2	17.5	58.7*	14.8	-2.3	11.9	-17.5	-25.2	nt
